Laboratory results from ChEMBL document CHEMBL1123528, “Syntheses and in vitro evaluation of 4-(2-aminoethyl)-2(3H)-indolones and related compounds as peripheral prejunctional dopamine receptor agonists” (J Med Chem, 1986).

Species: Oryctolagus cuniculus
Test: Ability to stimulate peripheral prejunctional dopaminergic receptors by 50% inhibition of vasoconstrictor response to field stimulation in isolated perfused rabbit ear artery
Format: functional
Summary of the method: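 Isolated rabbit ear artery, perfused, constricted by electrical field (nerve) stimulation. The test drug was given in increasing concentrations, each left in contact with the tissue for 4 min, and the concentration was raised right after the response to nerve stimulation. For dopaminergic blockade, (S)-sulpiride superfusion began after the initial concentration-effect curve was obtained.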

| SMILES | EC50 [nM] |
| --- | --- |
| CCCN(CCC)CCc1ccc(OC)c2c1CC(=O)N2 | > 3000 |
| CCCN(CCc1ccc(O)cc1)CCc1cccc2c1CC(=O)N2 | 28 |
| NCCc1ccc2c(c1)CC(=O)N2 | > 3000 |
| CCCN(CCC)CCc1ccc(O)c(NC=O)c1 | 750 |
| CCCN(CCC)CCc1ccc(O)c2c1CC(=O)N2C | > 3000 |
| CCCN(CCC)CCc1ccc2c(c1)NC(=O)C2 | > 3000 |
| CCCN(CCC)CCc1ccc(O)c2c1C(C)C(=O)N2 (configuration not stated) | 18 |
| CCCN(CCC)CCc1ccc(O)cc1 | 80 |
| NCCc1ccc(O)c2c1CC(=O)N2 | 116 |
| CCCN(CCC)CCc1ccc(O)c2c1C(C)(C)C(=O)N2 | > 3000 |
| O=C1Cc2c(CCNCCc3ccc(O)cc3)ccc(O)c2N1 | 53 |
| CCCN(CCC)CCc1ccc(O)c2c1C(C)(O)C(=O)N2 (configuration not stated) | 218 |
| CCCN(CCC)CCc1ccc2c(c1)CC(=O)N2 | 3000 |
| CCCN(CCC)CCc1ccc(O)c(NC(C)=O)c1 | > 10000 |
| CCCN(CCC)CCc1cccc(O)c1 | 700 |
| NCCc1ccc(O)c(O)c1 [DOPAMINE] | 73 |
| CCCN(CCC)CCc1cccc2c1CC(=O)N2 [ROPINIROLE] | 100 |
